ChEMBL document CHEMBL4041550, “Structure-Activity Relationship Study of QL47: A Broad-Spectrum Antiviral Agent” (ACS Med Chem Lett, 2017)

Experiments:
[1] = Tmax in Swiss albino mouse at 50 mg/kg, ip by LC/MS/MS method; type: ADME, organism-based; details: in vivo
In short: (§1)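 Mouse pharmacokinetics after intravenous, oral or intraperitoneal dosing; plasma parameters derived were T1/2, Tmax, Cmax, AUClast, AUCinf, clearance, Vss and oral bioavailability F.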

[2] = AUClast in Swiss albino mouse at 10 mg/kg, po by LC/MS/MS method; type: ADME, organism-based; parameters: dose 10 mg/kg, time 0 - last, route oral; details: in vivo
dengue virus type 2 [3] = assay: Antiviral activity against Dengue virus serotype 2 replicon harboring GVD mutant infected in HuH7 cells assessed as reduction in viral RNA translation at 10 uM measured at 6 hrs post infection by luciferase reporter gene assay relative to control; type: functional; parameters: scale not given: the % may be the effect or the level left
In short: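 Huh7 cells transfected with in vitro-transcribed nonreplicative DENV2(GVD) reporter replicon RNA, then treated immediately with compound at 2 or 10 μM. Intracellular firefly luciferase activity read 6 h post-transfection as a measure of RNA translation and expressed relative to DMSO-treated samples. Mean ± SD of experimental duplicates, n = 3 repeats.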

[4] = AUC (infinity) in Swiss albino mouse at 2 mg/kg, iv by LC/MS/MS method; type: ADME, organism-based; parameters: dose 2 mg/kg, route intravenous, time infinity; details: in vivo
[5] = biological target: Serine/threonine-protein kinase pim-1 (Homo sapiens, UniProt P11309); assay: Inhibition of recombinant full length His-tagged human PIM1 expressed in baculovirus expression system by Z'-Lyte assay
In short: (§2)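 IC50 against PIM1, PIM2, BTK and BMX determined with Z′-Lyte kinase activity assays.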

dengue virus type 2 [6] = assay: Antiviral activity against Dengue virus serotype 2 strain New Guinea C infected in HuH7 cells assessed as reduction in log-fold change by measuring focus forming unit at 2 uM measured at 24 hrs post infection by focus forming assay relative to control; type: functional, Thailand/NGS-C/1944
In short: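 DENV2-infected Huh7 cells treated with compound at 2 or 10 μM. Infectious virus secreted into culture supernatants at 24 h post-infection/treatment was titred by focus-forming assay. Result expressed as log-fold change relative to DMSO treatment.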

[7] = Half life in Swiss albino mouse at 10 mg/kg, po by LC/MS/MS method; type: ADME, organism-based; details: in vivo; in short: as §1
dengue virus type 2 [8] = assay: Antiviral activity against Dengue virus serotype 2 strain New Guinea C infected in HuH7 cells measured at 24 hrs post infection by focus forming assay; type: functional; details: Thailand/NGS-C/1944, Huh-7, 24 h
In short: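 Huh7 cells infected with DENV2, then treated with a range of compound concentrations. Viral yield measured 24 h later by titration of infectious particles in supernatants; in parallel, cell viability measured. IC90 (1-log10 reduction in infectious progeny) and CC50 derived by non-linear regression. Mean ± SD of experimental duplicates, n ≥ 2 repeats.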

[9] = Cmax in Swiss albino mouse at 2 mg/kg, iv by LC/MS/MS method; type: ADME, organism-based; parameters: dose 2 mg/kg, route intravenous; details: in vivo; in short: as §1
[10] = biological target: T1, Cytoplasmic tyrosine-protein kinase BMX (Homo sapiens, UniProt P51813); assay: Inhibition of recombinant full length His-tagged human BMX cytoplasmic domain expressed in baculovirus expression system by Z'-Lyte assay; in short: as §2
T1 sequence (P51813 whole entry): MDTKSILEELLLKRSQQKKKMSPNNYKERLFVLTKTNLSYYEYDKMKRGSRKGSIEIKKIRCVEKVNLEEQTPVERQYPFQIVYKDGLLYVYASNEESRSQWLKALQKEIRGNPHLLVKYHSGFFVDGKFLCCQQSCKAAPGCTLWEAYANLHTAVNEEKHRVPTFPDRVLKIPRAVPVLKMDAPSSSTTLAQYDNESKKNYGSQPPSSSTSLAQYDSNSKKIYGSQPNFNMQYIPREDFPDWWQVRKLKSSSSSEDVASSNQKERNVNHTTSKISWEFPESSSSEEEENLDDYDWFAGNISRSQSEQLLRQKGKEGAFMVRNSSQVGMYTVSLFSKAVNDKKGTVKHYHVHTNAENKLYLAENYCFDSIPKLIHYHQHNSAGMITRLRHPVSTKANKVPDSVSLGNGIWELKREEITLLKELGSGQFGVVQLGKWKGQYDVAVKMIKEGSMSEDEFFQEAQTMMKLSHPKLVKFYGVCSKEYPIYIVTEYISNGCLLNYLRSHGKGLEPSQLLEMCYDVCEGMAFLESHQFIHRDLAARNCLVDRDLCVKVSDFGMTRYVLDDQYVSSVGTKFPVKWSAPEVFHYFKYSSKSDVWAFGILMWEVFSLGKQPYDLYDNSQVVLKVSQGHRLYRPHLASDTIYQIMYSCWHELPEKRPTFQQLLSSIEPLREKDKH

[11] = Tmax in Swiss albino mouse at 10 mg/kg, ip by LC/MS/MS method; type: ADME, organism-based; details: in vivo; in short: as §1
[12] = Cmax in Swiss albino mouse at 10 mg/kg, ip by LC/MS/MS method; type: ADME, organism-based; parameters: dose 10 mg/kg, route intraperitoneal; details: in vivo; in short: as §1
[13] = Clearance in Swiss albino mouse at 2 mg/kg, iv by LC/MS/MS method; type: ADME, organism-based; details: in vivo; in short: as §1
[14] = Tmax in Swiss albino mouse at 10 mg/kg, po by LC/MS/MS method; type: ADME, organism-based; details: in vivo; in short: as §1
[15] = Cytotoxicity against human HuH7 cells measured after 24 hrs by CellTiter-Glo luminescent cell viability assay; type: cell-based, Huh-7
In short: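 DENV2-infected Huh7 cells treated across a concentration range; cell viability read 24 h later. CC50 (50% cytotoxicity) derived by non-linear regression; mean ± SD of experimental duplicates, n ≥ 2 repeats.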

[16] = Cmax in Swiss albino mouse at 10 mg/kg, po by LC/MS/MS method; type: ADME, organism-based; parameters: dose 10 mg/kg, route oral; details: in vivo; in short: as §1
[17] = Oral bioavailability in Swiss albino mouse at 10 mg/kg by LC/MS/MS method; type: ADME, organism-based; details: in vivo; in short: as §1
[18] = Cmax in Swiss albino mouse at 50 mg/kg, ip by LC/MS/MS method; type: ADME, organism-based; parameters: dose 50 mg/kg, route intraperitoneal; details: in vivo; in short: as §1
[19] = biological target: Serine/threonine-protein kinase pim-2 (Homo sapiens, UniProt Q9P1W9); assay: Inhibition of recombinant full length GST-tagged human PIM2 expressed in baculovirus expression system by Z'-Lyte assay; in short: as §2
Serine/threonine-protein kinase pim-2, sequence (Q9P1W9 whole entry): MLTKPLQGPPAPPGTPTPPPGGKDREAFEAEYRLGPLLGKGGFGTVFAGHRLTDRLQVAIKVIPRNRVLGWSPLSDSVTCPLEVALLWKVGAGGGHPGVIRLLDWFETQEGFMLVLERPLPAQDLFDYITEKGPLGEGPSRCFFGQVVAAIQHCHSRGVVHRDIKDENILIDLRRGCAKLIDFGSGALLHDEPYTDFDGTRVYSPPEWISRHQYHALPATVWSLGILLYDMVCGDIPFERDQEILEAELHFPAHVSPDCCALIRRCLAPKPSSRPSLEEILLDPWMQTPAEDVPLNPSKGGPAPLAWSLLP

Serine/threonine-protein kinase pim-1, sequence (P11309 whole entry): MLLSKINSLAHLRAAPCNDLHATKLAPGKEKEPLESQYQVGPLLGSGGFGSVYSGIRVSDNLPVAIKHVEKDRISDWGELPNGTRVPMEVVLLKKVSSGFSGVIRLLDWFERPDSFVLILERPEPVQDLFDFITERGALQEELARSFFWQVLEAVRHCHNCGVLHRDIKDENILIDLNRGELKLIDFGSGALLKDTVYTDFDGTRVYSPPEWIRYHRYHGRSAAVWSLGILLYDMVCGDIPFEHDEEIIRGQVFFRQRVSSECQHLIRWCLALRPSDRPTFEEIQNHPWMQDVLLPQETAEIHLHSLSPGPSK

Cc1ccc(-n2c(=O)ccc3ccc4ccc(-c5cnn(C)c5)cc4c32)cc1NC(=O)/C=C/CN(C)C
Tmax [1]: 4.8 min | AUC(0-t) [2]: 95.4 ng·h/mL | Activity (dengue virus type 2 [3]): 95% | AUC(0-inf) [4]: 167 ng·h/mL | IC50 [5]: 1790 nM | Activity (dengue virus type 2 [6]): 4 log10FFU/ml | half-life [7]: 91.8 min | IC90 (dengue virus type 2 [8]): 555 nM | Cmax [9]: 462 ng/mL | IC50 [10]: 2420 nM | Tmax [11]: 15 min | Cmax [12]: 787 ng/mL | clearance [13]: 199 mL/min/kg | Tmax [14]: 60 min | CC50 at 24 h [15]: 12000 to 20000 nM | Cmax [16]: 40.4 ng/mL | bioavailability [17]: 12% | Cmax [18]: 4510 ng/mL | IC50 [19]: > 10000 nM
